The values below come from ChEMBL document CHEMBL4371051, “Synthesis and SAR of novel capsazepine analogs with significant anti-cancer effects in multiple cancer types” (Bioorg Med Chem, 2019).

The source made the active and inactive calls. No cut-off for these calls is given here. Some results are limits rather than exact numbers.

Data set [1] deals with HeLa. Put plainly: Antiproliferative activity against human HeLa cells after 24 hrs by cell titer 96 aqueous non-radioactive cell proliferation assay. In kind it is functional, cell-based. The essentials:
(§1)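 Cells kept in high-glucose DMEM with 10% FBS and 1% penicillin/streptomycin at 37°C, 5% CO2. They were exposed for 24 h to compound in serum-free DMEM, with final EtOH ≤0.1% (ethanol stocks made fresh). Viability was read by MTS absorbance against vehicle-treated controls; n=4 per group.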

The subject of data set [2] is HeLa. Kind of data set: Antitumor activity against human HeLa cells xenografted in athymic nude mouse assessed as tumor volume at 40 ug, administered intra-tumorally every day for 14 days (reference value: 562 mm3). In kind it is functional.
Data set [3] is described as follows: Toxicity in athymic nude mouse xenografted with human HeLa cells assessed as effect on adjacent non-malignant tissues at 40 ug, administered intra-tumorally every day for 14 days. To be noted: in vivo, other, 336 h.
A short description of data set [4]: Toxicity in athymic nude mouse xenografted with human HeLa cells assessed as effect on neurological function at 40 ug, administered intra-tumorally every day for 14 days. To be noted: in vivo, other, 336 h. (In general: A xenograft is tissue or cells of one species grown in another, often human tumour cells in immunodeficient mice.)
The nature of data set [5]: Toxicity in athymic nude mouse xenografted with human HeLa cells assessed as effect on respiration at 40 ug, administered intra-tumorally every day for 14 days. The conditions noted are these: in vivo, other, 336 h.
Data set [6] is described as follows: Toxicity in athymic nude mouse xenografted with human HeLa cells assessed as decrease in body weight at 40 ug, administered intra-tumorally every day for 14 days. The conditions noted are these: in vivo, other, 336 h.
Data set [7] can be described thus: Toxicity in athymic nude mouse xenografted with human HeLa cells assessed as effect on mobility at 40 ug, administered intra-tumorally every day for 14 days. The conditions noted are these: in vivo, other, 336 h.
Data set [8] can be described thus: Toxicity in athymic nude mouse xenografted with human HeLa cells assessed as effect on motor functions at 40 ug, administered intra-tumorally every day for 14 days. To be noted: in vivo, other, 336 h.
The test system of a further data set is HSC-3. Put plainly: Antiproliferative activity against human HSC3 cells after 24 hrs by cell titer 96 aqueous non-radioactive cell proliferation assay. In kind it is functional, cell-based. To be noted: HSC-3, 24 h. The essentials:
as §1

For another data set, the system named is NCI-H460. Kind of data set: Antiproliferative activity against human NCI-H460 cells after 24 hrs by cell titer 96 aqueous non-radioactive cell proliferation assay. It is filed as functional, cell-based. To be noted: NCI-H460, 24 h. The method in brief: as §1
The next data set concerns MDA-MB-231. Put plainly: Antiproliferative activity against human MDA231 cells after 24 hrs by cell titer 96 aqueous non-radioactive cell proliferation assay. It is filed as functional, cell-based. To be noted: MDA-MB-231, 24 h. The essentials:
as §1

The subject of a further data set is PC-3. Kind of data set: Antiproliferative activity against human PC3 cells after 24 hrs by cell titer 96 aqueous non-radioactive cell proliferation assay. In kind it is functional, cell-based. The conditions noted are these: PC-3, 24 h. The essentials:
as §1

Data set [9] addresses Transient receptor potential cation channel subfamily V member 1 (Homo sapiens) (UniProt Q8NER1). Kind of data set: Antagonist activity at TRPV1 (unknown origin) expressed in CHO cells assessed as inhibition of capsaicin-induced increase in calcium influx at 1 uM pretreated before 100 nM capsaicin addition by Calcium 6 dye-based FLIPR assay. It is filed as cell-based. The method in brief: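 CHO-TRPV1 cells, 9x10³ per well, loaded with Calcium 6 dye for 2 h. Cells were pretreated with 1 μM compound, then challenged with 100 nM capsaicin. TRPV1 inhibition was judged from the change in fluorescence at 535 nm.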

Data set [10] has the same target. Kind of data set: Agonist activity at TRPV1 (unknown origin) expressed in CHO cells assessed as increase in calcium influx at 1 uM by Calcium 6 dye-based FLIPR assay. It is filed as cell-based. The method in brief: (§2)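 CHO cells stably overexpressing TRPV1, grown at 37°C in 5% CO2. 9x10³ cells per well, loaded with Calcium 6 dye for 2 h. Dose-response curves were run, then compounds at 1 μM were compared with 100 nM capsaicin as the positive control and 1 μM CPZ as the negative control. Calcium influx was read as the change in fluorescence at 535 nm; n=3 per group.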

The test system of data set [11] is HeLa. Kind of data set: Potency index, ratio of capsazepine IC50 to compound IC50 for antiproliferative activity against human HeLa cells. It is filed as functional.
Data set [12] has as its target Transient receptor potential cation channel subfamily V member 1 (Homo sapiens) (UniProt Q8NER1). Put plainly: Agonist activity at TRPV1 (unknown origin) expressed in CHO cells assessed as increase in calcium influx by Calcium 6 dye-based FLIPR assay. It is filed as cell-based. The method in brief:
as §2

As a reminder, the IC50 is the concentration at which inhibition is half-maximal.

Sequence of Transient receptor potential cation channel subfamily V member 1 (Homo sapiens) (Q8NER1 whole entry): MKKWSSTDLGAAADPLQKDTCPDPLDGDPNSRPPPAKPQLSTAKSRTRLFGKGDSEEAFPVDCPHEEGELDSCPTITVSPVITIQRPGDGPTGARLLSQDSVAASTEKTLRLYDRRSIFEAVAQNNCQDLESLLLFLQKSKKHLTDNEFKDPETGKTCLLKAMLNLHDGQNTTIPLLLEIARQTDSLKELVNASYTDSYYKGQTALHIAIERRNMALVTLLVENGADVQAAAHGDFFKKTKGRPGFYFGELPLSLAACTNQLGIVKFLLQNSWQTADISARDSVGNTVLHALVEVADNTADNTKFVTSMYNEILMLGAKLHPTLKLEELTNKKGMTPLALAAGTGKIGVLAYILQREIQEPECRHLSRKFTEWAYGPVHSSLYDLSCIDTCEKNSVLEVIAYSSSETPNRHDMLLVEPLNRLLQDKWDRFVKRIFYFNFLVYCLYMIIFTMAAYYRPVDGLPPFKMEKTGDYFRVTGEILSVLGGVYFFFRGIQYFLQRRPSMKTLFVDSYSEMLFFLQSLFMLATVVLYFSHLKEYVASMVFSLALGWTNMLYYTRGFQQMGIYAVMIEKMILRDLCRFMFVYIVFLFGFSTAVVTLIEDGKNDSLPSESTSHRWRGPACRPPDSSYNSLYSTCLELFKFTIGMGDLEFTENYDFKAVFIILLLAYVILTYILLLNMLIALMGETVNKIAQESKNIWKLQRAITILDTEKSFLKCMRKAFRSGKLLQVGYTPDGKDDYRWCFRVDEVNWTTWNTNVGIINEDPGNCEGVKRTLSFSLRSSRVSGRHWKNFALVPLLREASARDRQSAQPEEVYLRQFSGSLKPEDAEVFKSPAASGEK

Consider `Oc1ccc2c(c1)CN(C(=S)NCCc1ccc(Cl)cc1)CCC2`, for which the IC50 with HeLa [1] worked out at 50 µM.

Turning to `COc1ccc2c(c1)CCCN(C(=S)NCCc1ccc(Cl)cc1)C2`, the half-inhibitory concentration (IC50) in the data set with HeLa [1] was greater than 100 µM.

As for `COc1cc2c(cc1OC)CN(C(=O)NCCc1ccc(Cl)cc1)CC2`, the concentration for half-maximal inhibition (IC50) in the data set with HeLa [1] is greater than 100 µM.

On to `Oc1cc2c(cc1O)CN(C(=S)NCCc1ccc(Cl)cc1)CCC2` [CAPSAZEPINE], for which the half-inhibitory concentration (IC50) with HeLa [1] was 30 µM.

Take `CN(CCc1ccc(O)c(O)c1)C(=O)NCCc1ccc(Cl)cc1`: the 50% inhibitory concentration (IC50) in the data set on HeLa [1] is greater than 30 µM.

As for `Oc1cc2c(cc1O)C(c1ccccc1)N(C(=S)NCCc1ccccc1)CC2` (configuration not stated), the IC50 with HeLa [1] stood at 25 µM.

For the molecule `Oc1cc2c(cc1O)C(c1ccccc1)N(C(=S)NCCc1ccc(Cl)cc1Cl)CC2` (configuration not stated), the half-inhibitory concentration (IC50) with HeLa [1] was 20 µM.

Turning to `COc1ccc(CN(C)C(=O)NCCc2ccc(Cl)cc2)cc1OC`, the IC50 in the data set with HeLa [1] is greater than 30 µM.

For `Oc1cc2c(cc1O)CN(C(=S)NCCc1ccc(Cl)cc1Cl)CC2`, the half-inhibitory concentration (IC50) with HeLa [1] was 30 µM.

`Oc1cc2c(cc1O)CN(C(=S)NCCc1ccccc1)CC2`: the concentration for half-maximal inhibition (IC50) with HeLa [1] turned out to be 25 µM.

In the case of `COc1ccc(CCNC(=S)N2CCc3cc(O)c(O)cc3C2c2ccccc2)cc1` (configuration not stated), the 50% inhibitory concentration (IC50) in the data set on HeLa [1] worked out at 24 µM.

Consider `CN(Cc1ccc(O)c(O)c1)C(=S)NCCc1ccc(Cl)cc1`, for which, in the data set on HeLa [1], the IC50 was greater than 100 µM.

Regarding `CC(C)C1c2cc(O)c(O)cc2CCN1C(=S)NCc1ccccc1` (configuration not stated), the IC50 in the data set with HeLa [1] amounted to 35 µM.

Consider `CC(C)C1c2cc(O)c(O)cc2CCN1C(=S)NCCc1ccc(Cl)cc1` (configuration not stated), for which the half-maximal inhibitory concentration (IC50) with HeLa [1] was 55 µM.

Consider `Oc1cc2c(cc1O)C(c1ccccc1)N(C(=S)NCc1ccccc1)CC2` (configuration not stated), for which the IC50 with HeLa [1] is less than 5 µM; in the data set on HSC-3, 2 µM; with NCI-H460 it was 42 µM; with MDA-MB-231 it was 32 µM; with PC-3, 2.5 µM. Also, the Activity with HeLa [2] is 283 mm3; in data set [3], “Non-Toxic”; in [4], “Non-Toxic”; in data set [5], “Non-Toxic”; in [6], “Non-Toxic”; in data set [7], “Non-Toxic”. Moreover, in data set [8], the Activity result was “Non-Toxic”. Further, in data set [9], the inhibition result was “inactive”. Also, in [10], the result was inactive. For the same molecule, the “Ratio IC50” value in the data set on HeLa [11] came to 6.

As to `COc1ccc2c(c1)CN(C(=S)NCCc1ccc(Cl)cc1)CCC2`, the IC50 in the data set on HeLa [1] was greater than 100 µM.

`Oc1cc2c(cc1O)CN(C(=S)NCCc1ccc(Cl)cc1)C2`: the IC50 with HeLa [1] was 85 µM.

Take `Oc1cc2c(cc1O)CN(C(=S)NCCc1ccc(Cl)cc1)CC2`: the half-maximal inhibitory concentration (IC50) is less than 10 µM with HeLa [1]; 20 µM in the data set on HSC-3; 23 µM in the data set on NCI-H460; 5 µM in the data set with MDA-MB-231; 13 µM in the data set with PC-3. The Activity in the data set on HeLa [2] is on record as 351 mm3; in data set [3], “Non-Toxic”; in data set [4] it was “Non-Toxic”; in data set [5], “Non-Toxic”; in data set [6], “Non-Toxic”; in data set [7], “Non-Toxic”. Also, the Activity result in data set [8] was “Non-Toxic”; in [12], “Dose-dependent effect”.

As to `Oc1cc2c(cc1O)C(c1ccccc1)N(C(=S)NCCc1ccc(F)cc1)CC2` (configuration not stated), the IC50 in the data set with HeLa [1] stood at 17 µM.

Take `Oc1ccc2c(c1)CCCN(C(=S)NCCc1ccc(Cl)cc1)C2`: in the data set on HeLa [1], the IC50 came out at 65 µM.

As to `CN(CCc1ccc(O)c(O)c1)C(=S)NCCc1ccc(Cl)cc1`, the IC50 in the data set with HeLa [1] is 30 µM.

With `CN(Cc1ccc(O)c(O)c1)C(=O)NCCc1ccc(Cl)cc1`, the IC50 in the data set on HeLa [1] came out at 30 µM.

Consider `Oc1cc2c(cc1O)CN(C(=S)NCc1ccccc1)CC2`, for which the concentration for half-maximal inhibition (IC50) in the data set on HeLa [1] was greater than 100 µM.

Consider `COc1ccc(CCNC(=S)N2CCc3cc(O)c(O)cc3C2)cc1`, for which the half-maximal inhibitory concentration (IC50) in the data set with HeLa [1] is greater than 100 µM.

In the case of `O=C(NCCc1ccc(Cl)cc1)N1CCc2cc(O)c(O)cc2C1`, the IC50 with HeLa [1] was 15 µM.

Take `CC(C)C1c2cc(O)c(O)cc2CCN1C(=S)NCCc1ccc(F)cc1` (configuration not stated): the half-inhibitory concentration (IC50) with HeLa [1] was determined as 28 µM.

In the case of `CC(C)C1c2cc(O)c(O)cc2CCN1C(=S)NCCc1ccccc1` (configuration not stated), in the data set with HeLa [1], the concentration for half-maximal inhibition (IC50) came out at 67 µM.

Turning to `COc1cc2c(cc1OC)CN(C(=S)NCCc1ccc(Cl)cc1)CC2`, the IC50 in the data set with HeLa [1] was greater than 100 µM.

In the case of `Oc1cc2c(cc1O)CN(C(=S)NCCc1ccc(F)cc1)CC2`, the 50% inhibitory concentration (IC50) in the data set on HeLa [1] came out at 25 µM.

With `CC(C)C1c2cc(O)c(O)cc2CCN1C(=S)NCCc1ccc(Cl)cc1Cl` (configuration not stated), the IC50 in the data set with HeLa [1] is 46 µM.

For the molecule `Oc1cc2c(cc1O)C(c1ccccc1)N(C(=S)NCCc1ccc(Cl)cc1)CC2` (configuration not stated), the IC50 with HeLa [1] is less than 5 µM.
